ChEMBL document CHEMBL2163200, “Synthesis, biological evaluation, and structure-activity relationships of novel substituted N-phenyl ureidobenzenesulfonate derivatives blocking cell cycle progression in S-phase and inducing DNA double-strand breaks” (J Med Chem, 2012)

Tests used:
HT-29 = assay: Cytotoxicity against human HT-29 cells after 48 hrs by SRB assay; assay type: functional, cell-based; conditions: HT-29, 48 h
Method in brief: (§1)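 NCI sulforhodamine B protocol. Cells were grown in high-glucose DMEM with 5% FBS and seeded per well at 4 × 10^3 (HT-29), 3.5 × 10^3 (M21) or 3 × 10^3 (MCF-7), then allowed 24 h to attach. Serial dilutions from 200 μM to 780 nM final were applied in DMSO <0.5% for 48 h. Cells were fixed with cold TCA (10% final) and stained with SRB, with absorbance read at 530–568 nm. Growth inhibition was computed against day-0 plates, giving the 50% inhibitory concentration. At least two experiments in triplicate, CV <10%.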

Jurkat [1] = assay: Cell cycle arrest in human Jurkat E6-1 cells assessed as accumulation at S phase at 10 uM after 24 hrs by FACS flow cytometry; assay type: functional
Method in brief: (§2)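 Jurkat E6 cells grown in RPMI 1640 with 10% FBS at 37 °C, 5% CO2. Compounds were serially diluted in medium starting 50% above the M21 IC50. 4.0 × 10^5 cells were exposed for 24 h, then washed and spiked with chicken red blood cells as internal standard. Cells were fixed in ice-cold ethanol, stained with 1 μg/mL DAPI on ice for 1 h, and phase distribution was read by flow cytometry. The control was 0.5% DMSO.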

M21 = assay: Cytotoxicity against human M21 cells after 48 hrs by SRB assay; assay type: functional, cell-based; conditions: M21, 48 h; method in brief: as §1
MCF7 = assay: Cytotoxicity against human MCF7 cells after 48 hrs by SRB assay; assay type: functional, cell-based; conditions: MCF7, 48 h; method in brief: as §1
Jurkat [2] = assay: Cell cycle arrest in human Jurkat E6-1 cells assessed as accumulation at G0/G1 phase at 10 uM after 24 hrs by FACS flow cytometry; assay type: functional
Method in brief: (§3)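 Jurkat E6 cells cultured in RPMI 1640 with 10% FBS at 37 °C, 5% CO2. Compounds serially diluted in medium, starting 50% above the M21 IC50. 4.0 × 10^5 cells were exposed for 24 h. Cells were washed with PBS, chicken red blood cells added as internal standard, and fixed in ice-cold EtOH. After 1 h on ice in PBS with 1 μg/mL DAPI, phase distribution was read by flow cytometry. DMSO-treated cells served as control.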

Jurkat [3] = assay: Cell cycle arrest in human Jurkat E6-1 cells assessed as accumulation at G2/M phase at 10 uM after 24 hrs by FACS flow cytometry; assay type: functional; method in brief: as §3
Jurkat [4] = assay: Cell cycle arrest in human Jurkat E6-1 cells assessed as accumulation at S phase at 7.5 uM after 24 hrs by FACS flow cytometry; assay type: functional
Method in brief: (§4)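 Jurkat E6 T-lymphoblasts in RPMI 1640 with 10% FBS, 37 °C, 5% CO2. […] Chicken red blood cells were added as internal standard. Cells were fixed in ice-cold EtOH and stained with 1 μg/mL DAPI on ice for 1 h before flow cytometry of phase distribution. Vehicle control was 0.5% DMSO.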

Jurkat [5] = assay: Cell cycle arrest in human Jurkat E6-1 cells assessed as accumulation at G2/M phase at 7.5 uM after 24 hrs by FACS flow cytometry; assay type: functional; method in brief: as §2
Jurkat [6] = assay: Cell cycle arrest in human Jurkat E6-1 cells assessed as accumulation at G0/G1 phase at 7.5 uM after 24 hrs by FACS flow cytometry; assay type: functional; method in brief: as §3
Jurkat [7] = assay: Cell cycle arrest in human Jurkat E6-1 cells assessed as accumulation at G0/G1 phase at 13 uM after 24 hrs by FACS flow cytometry; assay type: functional; method in brief: as §3
Jurkat [8] = assay: Cell cycle arrest in human Jurkat E6-1 cells assessed as accumulation at G2/M phase at 13 uM after 24 hrs by FACS flow cytometry; assay type: functional; method in brief: as §3
Jurkat [9] = assay: Cell cycle arrest in human Jurkat E6-1 cells assessed as accumulation at S phase at 13 uM after 24 hrs by FACS flow cytometry; assay type: functional; method in brief: as §2
Jurkat [10] = assay: Cell cycle arrest in human Jurkat E6-1 cells assessed as accumulation at G2/M phase at 63 uM after 24 hrs by FACS flow cytometry; assay type: functional; method in brief: as §2
Jurkat [11] = assay: Cell cycle arrest in human Jurkat E6-1 cells assessed as accumulation at S phase at 63 uM after 24 hrs by FACS flow cytometry; assay type: functional; method in brief: as §4
Jurkat [12] = assay: Cell cycle arrest in human Jurkat E6-1 cells assessed as accumulation at G0/G1 phase at 63 uM after 24 hrs by FACS flow cytometry; assay type: functional; method in brief: as §3
Jurkat [13] = assay: Cell cycle arrest in human Jurkat E6-1 cells assessed as accumulation at G2/M phase at 4.8 uM after 24 hrs by FACS flow cytometry; assay type: functional; method in brief: as §2
Jurkat [14] = assay: Cell cycle arrest in human Jurkat E6-1 cells assessed as accumulation at S phase at 4.8 uM after 24 hrs by FACS flow cytometry; assay type: functional; method in brief: as §4
Jurkat [15] = assay: Cell cycle arrest in human Jurkat E6-1 cells assessed as accumulation at G0/G1 phase at 4.8 uM after 24 hrs by FACS flow cytometry; assay type: functional; method in brief: as §3
Jurkat [16] = assay: Cell cycle arrest in human Jurkat E6-1 cells assessed as accumulation at G0/G1 phase at 17 uM after 24 hrs by FACS flow cytometry; assay type: functional; method in brief: as §3
Jurkat [17] = assay: Cell cycle arrest in human Jurkat E6-1 cells assessed as accumulation at G2/M phase at 17 uM after 24 hrs by FACS flow cytometry; assay type: functional; method in brief: as §2
Jurkat [18] = assay: Cell cycle arrest in human Jurkat E6-1 cells assessed as accumulation at S phase at 17 uM after 24 hrs by FACS flow cytometry; assay type: functional; method in brief: as §2
Jurkat [19] = assay: Cell cycle arrest in human Jurkat E6-1 cells assessed as accumulation at G2/M phase at 64 uM after 24 hrs by FACS flow cytometry; assay type: functional; method in brief: as §2
Jurkat [20] = assay: Cell cycle arrest in human Jurkat E6-1 cells assessed as accumulation at G0/G1 phase at 64 uM after 24 hrs by FACS flow cytometry; assay type: functional; method in brief: as §3
Jurkat [21] = assay: Cell cycle arrest in human Jurkat E6-1 cells assessed as accumulation at S phase at 64 uM after 24 hrs by FACS flow cytometry; assay type: functional; method in brief: as §4

For `CCCc1ccccc1NS(=O)(=O)c1cccc(NC(=O)NCCCl)c1`, the IC50 (HT-29) was 15 µM, the Activity (Jurkat [1]) was 39% and the IC50 (M21) was 17 µM. It also gave an IC50 (MCF7) of 16 µM, an Activity (Jurkat [2]) of 42% and an Activity (Jurkat [3]) of 19%.

In the case of `O=C(NCCCl)Nc1cccc(S(=O)(=O)Oc2ccc(O)cc2)c1`, the IC50 (HT-29) is reported as 120 µM, the Activity (Jurkat [4]) is reported as 54% and the Activity (Jurkat [5]) is reported as 22%. It also gave an IC50 (M21) of 73 µM, an IC50 (MCF7) of 87 µM and an Activity (Jurkat [6]) of 24%.

Molecule `CCCc1ccccc1OS(=O)(=O)c1cccc(NC(=O)NCCCl)c1` has an IC50 (HT-29) of 15 µM, an Activity (Jurkat [7]) of 47% and an Activity (Jurkat [8]) of 17%. It also gave an IC50 (M21) of 17 µM and an Activity (Jurkat [9]) of 36%.

Work on `Cc1ccccc1NS(=O)(=O)c1cccc(NC(=O)NCCCl)c1` yielded an IC50 (HT-29) of 71 µM, an Activity (Jurkat [10]) of 14% and an IC50 (M21) of 91 µM. It also gave an IC50 (MCF7) of 86 µM, an Activity (Jurkat [11]) of 45% and an Activity (Jurkat [12]) of 41%.

In the case of `Cc1cccc(OS(=O)(=O)c2ccc(NC(=O)NCCCl)cc2)c1`, the Activity (Jurkat [13]) is reported as 13%, the IC50 (HT-29) is reported as 11 µM and the Activity (Jurkat [14]) is reported as 52%. It also gave an IC50 (M21) of 7.2 µM, an Activity (Jurkat [15]) of 35% and an IC50 (MCF7) of 17 µM.

`COc1ccc(OS(=O)(=O)c2ccc(NC(=O)NCCCl)cc2)cc1` was tested, and the Activity (Jurkat [16]) was 43%, the Activity (Jurkat [17]) was 15% and the IC50 (M21) was 18 µM. It also gave an IC50 (MCF7) of 27 µM and an Activity (Jurkat [18]) of 42%.

With `CCc1ccccc1NS(=O)(=O)c1cccc(NC(=O)NCCCl)c1` the IC50 (HT-29) was 48 µM, the IC50 (M21) was 65 µM and the IC50 (MCF7) was 46 µM. For the same molecule, the Activity (Jurkat [19]) was 12%, the Activity (Jurkat [20]) was 46% and the Activity (Jurkat [21]) was 42%.
